Source: publication PMC8052299 (Biochemical pharmacology, 2021)
Read-outs that look alike come from different tables or passages of the source.

What was measured:
HIV-1NL4.3 = test: HIV replication assay in PBMCs; format: cell-based
[1] = Viability of uninfected PBMCs; format: cell-based, human; conditions: human, CC50, uninfected PBMCs, Viacount dye
J-Lat 9.2 cells = test: LRA-induced provirus expression; format: cell-based; conditions: for EC50: J-Lat 9.2, 24 h; for provirus expression inhibited: J-Lat 9.2, 10 ng/mL TNFα; for stimulation of GFP expression: J-Lat 9.2, data not shown; for GFP expression induced, % of cells: 24 h, LRA only
J-Lat 10.6 cells [2] = test: LRA-induced provirus expression; format: cell-based; conditions: for EC50: J-Lat 10.6, 24 h
OM-10.1 cells = test: TNFα-induced provirus expression; format: cell-based; conditions: for EC50: 24 h, read-out: TNFα EC50, inhibition of provirus expression
Outline: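 OM-10.1 cells seeded at 200,000 cells/well and co-treated with 1 ng/mL TNFα plus test compound or 0.1% DMSO for 24 h. Cells were fixed, permeabilized, stained for intracellular p24Gag (KC57-RD1) and scored on live-gated cells by flow cytometry. EC50s were derived after normalizing to TNFα-only controls.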

J-Lat 10.6 cells [3] = format: cell-based; conditions: for GFP expression 24 hours after washing, % of vehicle-treated control cells: washed, 24 h drug-free
CDK9/cyclin T1 = CDK9/cyclin T1 (Homo sapiens, UniProt P50750); test: CDK9 kinase activity assay; format: biochemical
[4] = test system: Tat-dependent transactivation; test: Tat-transactivated mCherry expression in JurTat cells; format: cell-based
Outline: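 JurTat cells (Tat-Dendra plus HIV LTR-mCherry) were induced with 500 ng/mL doxycycline and seeded at 200,000 cells/well with test compound or 0.1% DMSO. After 24 h, Tat-Dendra and mCherry were measured by flow cytometry. Values are percent positive cells and mCherry:Dendra fluorescence ratio, expressed relative to 0.1% DMSO-treated cells.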

class I and II HDAC = test: Cellular HDAC activity assay; format: cell-based; conditions: for IC50: read-out: HDAC Inhibition IC50, Jurkat cells, 90 min, HDAC-Glo I/II
PBMCs = test: Viability of uninfected PBMCs; format: cell-based, human; conditions: 6 days; for toxicity: up to 30 μM
Jurkat cells = test: Jurkat cell viability, 24 h; format: cell-based; conditions: 30 μM
[5] = read-out: Panobinostat EC50, inhibition of provirus expression
[6] = read-out: Prostratin EC50, inhibition of provirus expression
[7] = read-out: TNFα EC50, inhibition of provirus expression
[8] = read-out: HMBA EC50, inhibition of provirus expression
[9] = read-out: JQ1 EC50, inhibition of provirus expression
[10] = 15 μM, JurTat + 500 ng/mL Dox, 24 h

CDK9/cyclin T1, sequence (P50750 whole entry): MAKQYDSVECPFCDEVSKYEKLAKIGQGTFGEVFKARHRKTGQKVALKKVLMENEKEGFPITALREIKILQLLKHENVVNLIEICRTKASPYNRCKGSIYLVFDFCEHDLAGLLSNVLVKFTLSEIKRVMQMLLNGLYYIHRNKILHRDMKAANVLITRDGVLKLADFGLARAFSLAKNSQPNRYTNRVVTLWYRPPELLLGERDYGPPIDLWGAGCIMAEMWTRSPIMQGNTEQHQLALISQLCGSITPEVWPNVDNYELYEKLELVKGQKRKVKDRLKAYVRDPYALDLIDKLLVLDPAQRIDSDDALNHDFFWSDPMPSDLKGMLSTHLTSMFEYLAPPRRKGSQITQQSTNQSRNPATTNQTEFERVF
CDK9/cyclin T1, sequence (O60563 whole entry partner): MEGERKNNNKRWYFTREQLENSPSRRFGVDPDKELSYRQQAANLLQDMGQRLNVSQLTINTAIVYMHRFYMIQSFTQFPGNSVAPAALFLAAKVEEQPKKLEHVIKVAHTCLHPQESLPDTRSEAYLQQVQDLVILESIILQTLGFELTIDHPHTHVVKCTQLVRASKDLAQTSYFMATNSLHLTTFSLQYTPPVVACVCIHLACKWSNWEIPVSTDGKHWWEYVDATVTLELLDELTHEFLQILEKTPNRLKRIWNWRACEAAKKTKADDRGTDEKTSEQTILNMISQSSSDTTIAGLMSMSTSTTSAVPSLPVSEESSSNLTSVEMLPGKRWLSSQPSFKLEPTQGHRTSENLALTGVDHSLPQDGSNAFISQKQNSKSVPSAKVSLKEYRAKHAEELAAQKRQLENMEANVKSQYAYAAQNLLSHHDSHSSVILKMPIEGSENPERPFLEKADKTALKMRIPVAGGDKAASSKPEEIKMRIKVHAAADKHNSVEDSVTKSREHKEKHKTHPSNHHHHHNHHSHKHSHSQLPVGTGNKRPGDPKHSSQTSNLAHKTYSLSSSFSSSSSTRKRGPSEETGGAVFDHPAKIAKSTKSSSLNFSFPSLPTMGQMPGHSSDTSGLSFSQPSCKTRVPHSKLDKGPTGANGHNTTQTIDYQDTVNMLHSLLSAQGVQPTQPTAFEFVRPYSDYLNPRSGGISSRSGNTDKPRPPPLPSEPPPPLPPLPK

Row | Compound | Selectivity Index (CC50/EC50) (HIV-1NL4.3) | CC50 at 6 days [1] [µM] | EC50 (J-Lat 9.2 cells; [5]) [µM] | EC50 (J-Lat 9.2 cells; [6]) [µM] | EC50 (J-Lat 9.2 cells; [7]) [µM] | EC50 (J-Lat 10.6 cells [2]; [8]) [µM] | EC50 (J-Lat 10.6 cells [2]; [9]) [µM] | EC50 (J-Lat 10.6 cells [2]; [7]) [µM] | EC50 (OM-10.1 cells) [µM] | GFP expression 24 hours after washing, % of vehicle-treated control cells (J-Lat 10.6 cells [3]; 10 μM for 21 days, J-Lat 10.6) [%] | IC50 (CDK9/cyclin T1) [µM] | HDAC activity inhibited (class I and II HDAC; 10 μM, Jurkat) [%] | IC50 (class I and II HDAC) [µM] | other results
1 | O=c1cc(-c2ccc(O)cc2)oc2cc(O)cc(O)c12 [Apigenin, apigenin] | 4.0 | 19.8 ± 6.5 | 4.1 ± 0.4 | 7.3 ± 1.1 | 5.6 ± 0.6 | 5.2 ± 0.8 | 7.2 ± 1.1 | 6.2 ± 0.3 | 4.1 ± 0.8 | 80.6 ± 80.5 | 0.21 ± 0.1 | 19.4 ± 5.4 | 47.2 ± 6.7 | Dendra, % of fluorescence in cells treated with only Dox ([4]; 15 μM, JurTat): 39.9%; mCherry, % of fluorescence in cells treated with only Dox ([4]; 15 μM, JurTat): 13.7%; residual mCherry fluorescence as % of residual Dendra fluorescence ([4]; 15 μM, JurTat): 34.3%; Dendra expression, % of cells [4, 10]: 17.4 ± 6.5%; mCherry expression, % of cells [4, 10]: 1.8 ± 0.7%; EC50, mCherry:Dendra fluorescence ratio ([4]; JurTat + 500 ng/mL Dox, 24 h): 14.5 ± 1.5 µM
2 | COc1cc(F)ccc1-c1ncnc(Nc2cccc(C[S@](C)(=N)=O)c2)n1 [Atuveciclib, atuveciclib, reference compound] |  | 24.7 ± 4.9 | 3.6 ± 0.8 | 1.8 ± 0.1 | 1.7 ± 0.2 | 1.8 ± 0.1 | 2.4 ± 0.2 | 4.3 ± 0.2 | 1.8 ± 0.09 | 53.0 ± 0.8 |  | 11.3 ± 12.9 | > 90 | CC50 (PBMCs; Viacount dye): 24.4 ± 1.5 µM; viability reduced vs 0.1% DMSO (Jurkat cells): 61.3 ± 2.6%; GFP expression 11 days following wash-out (J-Lat 10.6 cells [3]; 10 μM for 21 days, J-Lat 10.6): returned to those of untreated controls; GFP expression before wash-out, % of untreated cells (J-Lat 10.6 cells [3]; 10 μM, 21 days, J-Lat 10.6): 3.4 ± 0.7%; spontaneous GFP production abolished (J-Lat 10.6 cells [3]; 10 μM, after 9 days, J-Lat 10.6): > 95%; duration of reinforced latency following withdrawal in vitro (J-Lat 10.6 cells [3]; J-Lat 10.6, after 21 days' treatment): 9 days; HDAC activity inhibited (class I and II HDAC; 90 μM, Jurkat): 29.7 ± 14.3%
3 | O=c1cc(-c2ccccc2)oc2cc(O)cc(O)c12 [Chrysin, chrysin] | > 3.3 | > 30 | 2.8 ± 0.4 | 4.3 ± 1.2 | 4 ± 0.4 | 6.7 ± 1.4 | 7.7 ± 1.5 | 6.3 ± 0.7 | 4.7 ± 0.3 | 70.9 ± 65.6 | 0.021 ± 0.01 | 37.9 ± 7.7 | 24 ± 4.8 | toxicity (PBMCs): no toxicity was observed; provirus expression inhibited (J-Lat 9.2 cells; 3 μM): 22.5 ± 24.9%; provirus expression inhibited (J-Lat 9.2 cells; 10 μM): 88.3 ± 8.8%
4 | CC(=O)NCCCCCCNC(C)=O [HMBA, reference compound] |  |  |  |  |  |  |  |  |  |  |  |  |  | stimulation of GFP expression (J-Lat 9.2 cells): did not stimulate GFP expression; GFP production, % of cells (J-Lat 10.6 cells [2]; J-Lat 10.6, 10 mM, LRA only): 34.6 ± 1.4%
5 | Cc1sc2c(c1C)C(c1ccc(Cl)cc1)=N[C@@H](CC(=O)OC(C)(C)C)c1nnc(C)n1-2 [JQ1, reference compound] |  |  |  |  |  |  |  |  |  |  |  |  |  | stimulation of GFP expression (J-Lat 9.2 cells): did not stimulate GFP expression; GFP production, % of cells (J-Lat 10.6 cells [2]; J-Lat 10.6, 10 μM, LRA only): 35.9 ± 2.0%
6 | O=c1cc(-c2ccc(O)c(O)c2)oc2cc(O)cc(O)c12 [Luteolin, luteolin] | 1.1 | 13.9 ± 5.9 | 6.8 ± 0.8 | 20.6 ± 2.6 | 7.6 ± 0.6 | 26.5 ± 5.8 | 15.4 ± 1.5 | 13.6 ± 0.8 | 10.3 ± 0.6 | 79.9 ± 26.6 | 0.072 ± 0.03 | 10.1 ± 1.6 | > 90 | EC50, mCherry:Dendra fluorescence ratio ([4]; JurTat + 500 ng/mL Dox, 24 h): 9.5 ± 1.5 µM; HDAC activity inhibited (class I and II HDAC; 100 μM, Jurkat): 42.6 ± 9.5%
7 | O=C1C[C@@H](c2ccc(O)cc2)Oc2cc(O)cc(O)c21 [Naringenin, naringenin, reference compound] |  | > 30 | > 30 | > 30 | > 30 | > 30 | > 30 | > 30 | > 30 |  | > 30 |  | 88.7 ± 32.1 | antiviral activity (HIV-1NL4.3; up to 30 μM): no antiviral activity was observed; toxicity (PBMCs): No toxicity was observed; inhibition of LRA-induced provirus expression (J-Lat 10.6 cells [2]; J-Lat 10.6, TNFα, JQ1, HMBA): did not inhibit any LRA-induced provirus expression; inhibition of TNFα-induced provirus expression (OM-10.1 cells; OM-10.1, 1 ng/mL TNFα): no inhibition was observed; effect on ratio of mCherry:Dendra fluorescence ([4]; up to 30 μM, JurTat): neither naringenin nor L7G substantially affected the ratio
8 | Cc1[nH]c2ccccc2c1CCNCc1ccc(/C=C/C(=O)NO)cc1 [panobinostat, reference compound] |  |  |  |  |  |  |  |  |  |  |  |  |  | GFP expression induced, % of cells (J-Lat 9.2 cells; J-Lat 9.2, 0.1 μM): 10.8 ± 1.4%; cellular HDAC activity reduced (class I and II HDAC; 0.1 μM, Jurkat): 88.0 ± 10.9%
9 | CC(=O)O[C@@]12C[C@@H](C)[C@@]3(O)[C@@H](C=C(CO)C[C@]4(O)C(=O)C(C)=C[C@@H]34)[C@@H]1C2(C)C [prostratin, reference compound] |  |  |  |  |  |  |  |  |  |  |  |  |  | GFP expression induced, % of cells (J-Lat 9.2 cells; J-Lat 9.2, 10 μM): 10.7 ± 2.7%
10 | TNFα |  |  |  |  |  |  |  |  |  |  |  |  |  | GFP expression induced, % of cells (J-Lat 9.2 cells; J-Lat 9.2, 10 ng/mL): 10.4 ± 1.7%; GFP-positive cells induced (J-Lat 10.6 cells [2]; J-Lat 10.6, 10 ng/mL, 24 h, LRA only): 80.3 ± 2.6%; p24Gag production induced, % of live-gated cells (OM-10.1 cells; OM-10.1, 1 ng/mL): 90.6 ± 4.0%
